The source made the active and inactive calls. No cut-off for these calls is given here.
Assays:
[1] = Cytotoxicity against human HuH7 cells after 3 days by CellTiter-Blue assay; format: cell-based, Huh-7
[2] = Inhibition of HCV genotype 1b NS5B replicase C316N mutant infected in human HuH7 cells assessed as reduction of viral replication after 3 days by luciferase reporter assay; format: cell-based, Hepatitis C virus subtype 1b; settings: Hepatitis C virus, Huh-7, 72 h
Hepatitis C virus [3] = assay: Antiviral activity against HCV genotype 1b infected in human HuH7 cells after 3 days by luciferase reporter assay; format: functional, cell-based, Hepacivirus hominis; settings: Hepatitis C virus, genotype 1b, Huh-7, 72 h; read-out: EC50
[4] = Membrane permeability at pH 7.4 by PAMPA; format: physicochemical; settings: read-out: permeability
[5] = molecular target: Voltage-gated inwardly rectifying potassium channel KCNH2 (Homo sapiens, UniProt Q12809); assay: Inhibition of human ERG by thallium flux assay
[6] = molecular target: T1, Nuclear receptor subfamily 1 group I member 2 (Homo sapiens, UniProt O75469); assay: Transactivation of PXR (unknown origin); format: ADME
T1 sequence (O75469 whole entry): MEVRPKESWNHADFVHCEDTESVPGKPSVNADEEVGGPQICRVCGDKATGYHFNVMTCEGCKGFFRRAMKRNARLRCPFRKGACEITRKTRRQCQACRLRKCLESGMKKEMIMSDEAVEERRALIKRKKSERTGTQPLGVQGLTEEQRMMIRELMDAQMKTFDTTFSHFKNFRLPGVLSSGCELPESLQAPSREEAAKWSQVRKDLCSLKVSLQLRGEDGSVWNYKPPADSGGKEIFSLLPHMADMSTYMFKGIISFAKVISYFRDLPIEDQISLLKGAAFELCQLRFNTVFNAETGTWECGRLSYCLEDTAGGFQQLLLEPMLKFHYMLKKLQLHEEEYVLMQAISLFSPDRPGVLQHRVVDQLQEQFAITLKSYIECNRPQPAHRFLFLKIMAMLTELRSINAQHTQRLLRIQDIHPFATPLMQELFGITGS

[7] = Ratio of plasma concentration in human at 25 mg/day administered as single dose to EC50 for HCV genotype 1b NS5B C316N mutant infected in human HuH7 cells
Summary of the method: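 Randomized, double-blind, placebo-controlled Phase I single ascending dose study in healthy volunteers. Single oral dose of an amorphous solid dispersion formulation with 30% drug loading, at doses up to 400 mg. Human plasma exposure was measured and set against the replicon EC50.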

Canis familiaris = assay: Toxicity in dog up to 100 mg/kg, po administered as single dose measured up to 2 weeks; format: organism-based, Canis lupus familiaris; settings: in vivo, 336 h
[8] = Clearance in Sprague-Dawley rat at 2 mg/kg, iv by LC/MS/MS analysis; format: ADME, organism-based; settings: in vivo
Summary of the method: (§1)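 A 10 min constant-rate jugular vein infusion was given in 90:10 PEG-400/ethanol (v/v), n = 3 rats. Plasma was sampled predose and at 10, 15, 30, 45, 60 min and 2, 4, 6, 8, 24 h, then assayed by LC/MS/MS. Clearance and apparent terminal t1/2 were estimated by noncompartmental analysis.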

[9] = Half life in Sprague-Dawley rat at 2 mg/kg,iv by LC/MS/MS analysis; format: ADME, organism-based; settings: Sprague-Dawley, in vivo; summary of the method: as §1
[10] = Tmax in Sprague-Dawley rat at 6 mg/kg, po administered via gavage by LC/MS/MS analysis; format: ADME, organism-based; settings: in vivo
Summary of the method: (§2)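 Rats fasted overnight, then dosed by gavage at 6 mg/kg in 90:10 PEG-400/ethanol (v/v). Plasma sampled serially from cannula into EDTA tubes predose and at 15, 30, 45, 60 min and 2, 4, 6, 8, 24 h; n = 3. Livers removed at 6 h (satellite animals) and 24 h, homogenized in 80% acetonitrile/HBSS, assayed by LC/MS/MS. Tmax taken directly from observed data.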

[11] = Ratio of drug uptake in Sprague-Dawley rat liver to plasma at 6 mg/kg, po administered via gavage after 24 hrs by LC/MS/MS analysis; format: ADME, organism-based; summary of the method: as §2
[12] = Oral bioavailability in Sprague-Dawley rat at 6 mg/kg by LC/MS/MS analysis; format: ADME, organism-based; settings: in vivo
Summary of the method: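 Rats were fasted overnight with free access to water, then dosed by gastric gavage with an […] solution in 90:10 PEG-400/ethanol (v/v), n = 3 per group. EDTA plasma was sampled predose and at 15, 30, 45, 60 min and 2, 4, 6, 8, 24 h, then assayed by LC/MS/MS. Parameters come from noncompartmental analysis: Cmax observed directly, AUC by linear/log trapezoidal summation, F as dose-normalized PO/IV AUC ratio.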

Hepatitis C virus [13] = assay: Antiviral activity against HCV genotype 2b infected in human HuH7 cells after 3 days by luciferase reporter assay; format: functional, cell-based, Hepacivirus hominis; settings: Huh-7, 72 h
Hepatitis C virus [14] = assay: Antiviral activity against HCV genotype 6a infected in human HuH7 cells after 3 days by luciferase reporter assay; format: functional, cell-based, Hepacivirus hominis; settings: Huh-7, 72 h
[15] = Cytotoxicity against primary human hepatocytes; format: cell-based, Hepatocyte
Hepatitis C virus [16] = assay: Antiviral activity against HCV genotype 1b infected in human HuH7 cells co-treated with daclatasvir/asunaprevir after 3 days by luciferase reporter assay; format: functional, cell-based; settings: Hepacivirus hominis
[17] = Protein binding in monkey serum; format: ADME, cell-free, Macaca mulatta; settings: rhesus monkey, read-out: PB (converted)
[18] = Protein binding in dog serum; format: ADME, cell-free, Canis lupus familiaris; settings: read-out: PB (converted)
[19] = Aqueous solubility of compound; format: physicochemical; settings: buffer
[20] = AUC in Sprague-Dawley rat at 6 mg/kg, po administered via gavage using docusate sodium/methocel/water formulation by LC/MS/MS analysis; format: ADME, organism-based; settings: in vivo
Summary of the method: (§3)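 Rats were fasted overnight and gavaged with a suspension of spray-dried dispersion (10% w/w drug loading in 0.02:0.5:99.48 docusate/methocel/water), n = 3 per group. Serial EDTA plasma was taken predose to 24 h and assayed by LC/MS/MS. Analysis was noncompartmental: Cmax observed, AUC by linear/log trapezoids, F from dose-normalized PO versus IV AUC.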

Rattus norvegicus = assay: Toxicity in rat up to 100 mg/kg, po administered as single dose measured up to 2 weeks; format: organism-based; settings: in vivo, 336 h
[21] = Oral bioavailability in Sprague-Dawley rat at 6 mg/kg using docusate sodium/methocel/water formulation by LC/MS/MS analysis; format: ADME, organism-based; settings: in vivo; summary of the method: as §3
Homo sapiens [22] = assay: Toxicity in human up to 400 mg/day, po for 14 days; settings: in vivo, 336 h
Homo sapiens [23] = assay: Toxicity in human up to 400 mg, po administered as single dose; settings: in vivo

Voltage-gated inwardly rectifying potassium channel KCNH2, sequence (Q12809 whole entry): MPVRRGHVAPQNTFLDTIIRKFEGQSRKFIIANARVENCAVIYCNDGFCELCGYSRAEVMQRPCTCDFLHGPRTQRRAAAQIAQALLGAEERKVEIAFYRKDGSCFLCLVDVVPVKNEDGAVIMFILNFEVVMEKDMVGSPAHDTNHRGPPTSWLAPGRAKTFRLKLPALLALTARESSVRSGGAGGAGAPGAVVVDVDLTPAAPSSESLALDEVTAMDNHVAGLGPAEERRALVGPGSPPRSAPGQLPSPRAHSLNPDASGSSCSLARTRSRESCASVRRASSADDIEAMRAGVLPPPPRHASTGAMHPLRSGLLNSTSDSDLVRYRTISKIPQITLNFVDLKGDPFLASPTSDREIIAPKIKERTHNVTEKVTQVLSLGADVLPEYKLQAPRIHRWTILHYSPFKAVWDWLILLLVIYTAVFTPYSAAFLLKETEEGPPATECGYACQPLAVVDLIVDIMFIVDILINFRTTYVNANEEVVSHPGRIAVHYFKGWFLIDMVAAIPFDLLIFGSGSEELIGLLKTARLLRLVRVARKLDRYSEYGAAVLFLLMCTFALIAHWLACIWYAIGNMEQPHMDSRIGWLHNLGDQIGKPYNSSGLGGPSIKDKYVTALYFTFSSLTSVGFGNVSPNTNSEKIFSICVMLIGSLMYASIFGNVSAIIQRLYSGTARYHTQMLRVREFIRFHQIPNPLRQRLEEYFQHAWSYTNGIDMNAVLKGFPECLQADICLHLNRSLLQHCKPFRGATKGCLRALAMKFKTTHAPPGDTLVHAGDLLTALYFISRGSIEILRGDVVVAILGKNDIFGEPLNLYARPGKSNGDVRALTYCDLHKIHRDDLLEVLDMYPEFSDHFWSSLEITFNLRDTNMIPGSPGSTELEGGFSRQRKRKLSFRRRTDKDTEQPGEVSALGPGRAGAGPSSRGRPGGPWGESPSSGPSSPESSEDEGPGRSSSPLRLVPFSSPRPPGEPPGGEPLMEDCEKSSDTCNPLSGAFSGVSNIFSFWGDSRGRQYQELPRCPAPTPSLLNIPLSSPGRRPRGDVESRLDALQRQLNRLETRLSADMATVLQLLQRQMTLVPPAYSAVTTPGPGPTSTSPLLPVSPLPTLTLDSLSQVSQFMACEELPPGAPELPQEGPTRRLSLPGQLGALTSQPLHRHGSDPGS

## CNC(=O)c1c(-c2ccc(F)cc2)oc2ccc(-c3cc(C(=O)NC4(c5ncccn5)CC4)ccc3C)c(F)c12 [BMS-929075]
[1]
  CC50 at 72 h: 60000 nM
[2]
  EC50: 18 nM
Hepatitis C virus [3]
  EC50: 4 nM
[4]
  Papp: 97.2 ×10⁻⁶ cm/s
[5]
  IC50: 24000 nM
[6]
  EC50: > 50000 nM
[7]
  Ratio: 10
Canis familiaris
  Activity: Non-Toxic
[8]
  clearance: 1.7 mL/min/kg
[9]
  half-life: 4.7 h
[10]
  Tmax: 4 h
[11]
  Kp at 24 h: 1.6
[12]
  bioavailability: 48%
Hepatitis C virus [13]
  EC50: 115 nM
Hepatitis C virus [14]
  EC50: 5 nM
[15]
  CC50: > 50000 nM
Hepatitis C virus [16]
  Activity: Active
[17]
  fraction unbound: 0.028
[18]
  fraction unbound: 0.019
[19]
  solubility: < 1 µg/mL
[20]
  AUC: 140 µM·h
Rattus norvegicus
  Activity: Non-Toxic
[21]
  bioavailability: > 100%
Homo sapiens [22]
  Activity: Non-Toxic
Homo sapiens [23]
  Activity: Non-Toxic

From ChEMBL document CHEMBL4014311, “Discovery of a Hepatitis C Virus NS5B Replicase Palm Site Allosteric Inhibitor (BMS-929075) Advanced to Phase 1 Clinical Studies” (J Med Chem, 2017)
